≈ marks a conversion by molar mass, not a printed value. Calls of active or inactive are those of the source. The rule behind the calls is not given here.
Experiments:
[1] = Lipophilicity, log D of the compound at pH 7.4 by potentiometric titration method; assay type: physicochemical; settings: buffer
How it was run: (§1)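 Intrinsic aqueous solubility and logD at pH 7.4 determined by Avdeef-Bucher potentiometric titration on a pION Gemini Profiler.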

[2] = biological target: T1, Nuclear factor erythroid 2-related factor 2 (Homo sapiens) (UniProt Q16236); assay: Activation of Nrf2 in human HepG2-ARE-C8 cells assessed as induction of ARE-mediated luciferase activity at 80 uM after 24 hrs by luciferase reporter gene assay relative to control; assay type: cell-based
T1 sequence (whole entry): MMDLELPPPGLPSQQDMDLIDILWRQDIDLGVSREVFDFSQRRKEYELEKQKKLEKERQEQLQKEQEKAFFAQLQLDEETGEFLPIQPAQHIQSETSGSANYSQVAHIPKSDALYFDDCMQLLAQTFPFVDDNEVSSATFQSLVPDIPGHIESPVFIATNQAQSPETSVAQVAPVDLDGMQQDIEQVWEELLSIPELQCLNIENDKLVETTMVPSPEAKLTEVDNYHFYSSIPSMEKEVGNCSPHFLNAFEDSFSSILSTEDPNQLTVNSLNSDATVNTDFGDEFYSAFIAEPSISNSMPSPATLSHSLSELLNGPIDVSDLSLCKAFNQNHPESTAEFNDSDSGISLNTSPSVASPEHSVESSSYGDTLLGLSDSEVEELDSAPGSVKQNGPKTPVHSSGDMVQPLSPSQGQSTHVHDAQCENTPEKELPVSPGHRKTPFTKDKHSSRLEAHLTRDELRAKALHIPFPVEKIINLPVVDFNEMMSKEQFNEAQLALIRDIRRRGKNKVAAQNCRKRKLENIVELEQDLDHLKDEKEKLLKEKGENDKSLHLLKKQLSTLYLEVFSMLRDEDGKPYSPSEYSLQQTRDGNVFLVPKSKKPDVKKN
How it was run: (§2)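 HepG2-ARE-C8 cells stably carrying ARE-luciferase, grown in DMEM with 10% FBS at 37 °C and 5% CO2. Seeded at 5 × 10^4 cells/well, left overnight, then given compound diluted from a 10 mM DMSO stock for 24 h. Cells lysed and luciferase read as RLU. Inductivity = (RLUtest − RLUblank)/(RLUcontrol − RLUblank), with DMSO as control. Mean ± SEM of three experiments.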

[3] = biological target: T1, Nuclear factor erythroid 2-related factor 2 (Homo sapiens); assay: Activation of Nrf2 in human HepG2-ARE-C8 cells assessed as induction of ARE-mediated luciferase activity at 0.1 uM after 24 hrs by luciferase reporter gene assay relative to control; assay type: cell-based; how it was run: as §2
[4] = Intrinsic aqueous solubility of the compound by potentiometric titration method; assay type: physicochemical; how it was run: as §1
HepG2 = assay: Cytotoxicity against human HepG2 cells at 80 uM after 24 hrs by MTT assay; assay type: cell-based; settings: hepg2, 24 h
[5] = biological target: T1, Nuclear factor erythroid 2-related factor 2 (Homo sapiens); assay: Activation of Nrf2 in human HepG2-ARE-C8 cells assessed as induction of ARE-mediated luciferase activity at 1 uM after 24 hrs by luciferase reporter gene assay relative to control; assay type: cell-based; how it was run: as §2
[6] = biological target: T1, Nuclear factor erythroid 2-related factor 2 (Homo sapiens); assay: Activation of Nrf2 in human HepG2-ARE-C8 cells assessed as induction of ARE-mediated luciferase activity at 20 uM after 24 hrs by luciferase reporter gene assay relative to control; assay type: cell-based; how it was run: as §2
[7] = biological target: T1, Nuclear factor erythroid 2-related factor 2 (Homo sapiens); assay: Activation of Nrf2 in human HepG2-ARE-C8 cells assessed as induction of ARE-mediated luciferase activity at 0.01 uM after 24 hrs by luciferase reporter gene assay relative to control; assay type: cell-based; how it was run: as §2
[8] = biological target: T1, Nuclear factor erythroid 2-related factor 2 (Homo sapiens); assay: Activation of Nrf2 in human HepG2-ARE-C8 cells assessed as induction of ARE-mediated luciferase activity at 40 uM after 24 hrs by luciferase reporter gene assay relative to control; assay type: cell-based; how it was run: as §2
L02 [9] = assay: Cytotoxicity against human LO2 cells at 160 uM after 24 hrs by MTT assay; assay type: cell-based; settings: l02, 24 h
How it was run: (§3)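 LO2 cells plated for 12 h, then treated for 24 h with 0, 0.2, 2, 20, 40, 80 or 160 μM compound diluted in medium from a DMSO stock. MTT (5 mg/mL stock) added for 4 h, formazan dissolved in DMSO, A570 read. Viability computed from OD relative to DMSO control and blank. Mean ± SD of three experiments.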

L02 [10] = assay: Hepatoprotective activity against APAP-induced cell injury in human LO2 cells assessed as increase in cell viability at 20 uM pretreated for 24 hrs followed by APAP treatment measured after 24 hrs by MTT assay; assay type: functional
How it was run: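 LO2 cells plated for 12 h and pretreated for 24 h with 5, 10 or 20 μM compound. One arm was first transfected with 50 nM Nrf2 siRNA before receiving 20 μM compound. Medium then replaced with medium containing 8 mM APAP for 24 h. Viability by MTT at A570. Mean ± SD of three experiments.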

L02 [11] = assay: Cytotoxicity against human LO2 cells up to 160 uM after 24 hrs by MTT assay; assay type: cell-based; settings: l02, 24 h; how it was run: as §3
[12] = biological target: T1, Nuclear factor erythroid 2-related factor 2 (Homo sapiens); assay: Activation of Nrf2 in human HepG2-ARE-C8 cells assessed as induction of ARE-mediated luciferase activity at 0.2 uM after 24 hrs by luciferase reporter gene assay relative to control; assay type: cell-based
[13] = biological target: T1, Nuclear factor erythroid 2-related factor 2 (Homo sapiens); assay: Activation of Nrf2 in human HepG2-ARE-C8 cells assessed as induction of ARE-mediated luciferase activity at 0.02 uM after 24 hrs by luciferase reporter gene assay relative to control; assay type: cell-based
[14] = biological target: T1, Nuclear factor erythroid 2-related factor 2 (Homo sapiens); assay: Activation of Nrf2 in human HepG2-ARE-C8 cells assessed as induction of ARE-mediated luciferase activity at 2 uM after 24 hrs by luciferase reporter gene assay relative to control; assay type: cell-based

Row | logD [1] | Activity [2] | Activity [3] | solubility [4] [µM] | Activity [5] | Activity [6] | Activity [7] | Activity [8] | Activity [12] | Activity [13] | Activity [14] | SMILES | Activity (HepG2) | Activity (L02 [9]) | Activity (L02 [10]) | Activity (L02 [11])
1 | 4.75 | 14.7 | 1.25 | 16 (≈ 5.35 µg/mL) | 6.75 | 8.54 | 1.15 | 10.8 | – | – | – | Fc1ccc(-c2nc(-c3ccc(-c4ccccc4)cc3)no2)cc1F | Non-Toxic | – | – | –
2 | 3.91 | 18.2 | 3.78 | 77 (≈ 26 µg/mL) | 4.49 | 8.65 | 2.68 | 12.2 | – | – | – | Fc1ccc(-c2nc(-c3ccc(Br)cc3)no2)cc1F | Non-Toxic | – | – | –
3 | – | – | – | – | – | – | 1.57 | – | – | – | – | Fc1ccc(-c2nc(-c3ccc4nc[nH]c4c3)no2)cc1 | Non-Toxic | <= 20% | – | –
4 | 3.3 | 49.9 | 6.21 | 99 (≈ 29.5 µg/mL) | 12.3 | 24 | 1.46 | 42.6 | – | – | – | Fc1ccc(-c2nc(-c3ccc4nc[nH]c4c3)no2)cc1F | Non-Toxic | <= 20% | – | –
5 | 3.92 | 24 | 2.88 | 91 (≈ 28.6 µg/mL) | 2.91 | 8.35 | 1.35 | 13.2 | – | – | – | CC(C)(C)c1ccc(-c2noc(-c3ccc(F)c(F)c3)n2)cc1 | Non-Toxic | – | – | –
6 | 4.16 | 10.2 | 1.22 | 35 (≈ 9.53 µg/mL) | 1.85 | 2.51 | 0.67 | 6.62 | – | – | – | Cc1ccc(-c2noc(-c3ccc(F)c(F)c3)n2)cc1 | Non-Toxic | – | – | –
7 | 2.65 | 10.6 | 1.06 | 220 (≈ 60.1 µg/mL) | 2.04 | 8.96 | 0.63 | 9.76 | – | – | – | Cc1ccnc(-c2noc(-c3ccc(F)c(F)c3)n2)c1 | Non-Toxic | – | – | –
8 | – | 5.27 | – | – | – | 1.41 | – | 2.14 | 1.25 | 1.18 | 1.24 | CC(C)(C)c1cc(O)ccc1O [E319] | – | – | Active | <= 7%
9 | 2.86 | 5.68 | 1.08 | 200 (≈ 54.6 µg/mL) | 2.65 | 3.96 | 1.16 | 4.46 | – | – | – | Cc1cccc(-c2noc(-c3ccc(F)c(F)c3)n2)n1 | Non-Toxic | – | – | –

Row | SMILES | logD [1] | Activity [2] | Activity [3] | solubility [4] [µM] | Activity [5] | Activity [6] | Activity [7] | Activity [8] | Activity [12] | Activity [13] | Activity [14] | Activity (HepG2) | Activity (L02 [9]) | Activity (L02 [10]) | Activity (L02 [11])
10 | CN(C)C=O | – | – | 1 | – | 1.1 | 1.65 | 0.82 | 2.97 | – | – | – | – | – | Active | –

Reference: ChEMBL document CHEMBL4265908, “Structure-activity and structure-property relationships of novel Nrf2 activators with a 1,2,4-oxadiazole core and their therapeutic effects on acetaminophen (APAP)-induced acute liver injury” (Eur J Med Chem, 2018)
